IDH1 R132H inh = inhibitors of human IDH1 R132H; O75874; IDH1 R132H reductase, diaphorase/resazurin fluorescence, 60 min; inhibition, % at 10 µM; 70,000 tested, 0.18% active; in the data active means inhibition above about 34%; inconclusive means no clear call, values can overlap the other calls; inactive means below about 11%
Target sequence (O75874 whole entry R132H): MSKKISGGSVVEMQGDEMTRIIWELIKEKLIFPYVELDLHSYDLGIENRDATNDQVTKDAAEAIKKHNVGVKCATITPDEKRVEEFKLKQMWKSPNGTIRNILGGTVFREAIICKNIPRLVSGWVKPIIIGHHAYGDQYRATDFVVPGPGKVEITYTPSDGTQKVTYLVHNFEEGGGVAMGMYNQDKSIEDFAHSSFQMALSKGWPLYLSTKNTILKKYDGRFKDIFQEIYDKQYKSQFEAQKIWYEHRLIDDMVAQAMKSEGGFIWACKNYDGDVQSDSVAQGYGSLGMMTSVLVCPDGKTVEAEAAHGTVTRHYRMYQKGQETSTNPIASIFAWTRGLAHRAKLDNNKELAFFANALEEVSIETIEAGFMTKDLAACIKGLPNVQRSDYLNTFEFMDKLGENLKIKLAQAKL
T cruzi growth-1 = T. cruzi proliferation inhibition; inhibition, % at 8.34 µM; T. cruzi beta-gal in NIH3T3, GalScreen luminescence, 90 h; AID 624255; 77,000 tested, 5.9% active;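 active means mean inhibition above about 93%, with at least 55% of replicates each passing it, limit read from the data, passing the limit was not always enough; inconclusive means only one of those two conditions holds; inactive means neither condition holds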
Pf Dd2 inh = inhibitors of Plasmodium falciparum Dd2 growth. P. falciparum Dd2 growth, SYBR Green, 72 h; stronger effect = lower value. activity change, % at 10 µM. 94,000 tested, 2.3% active. AID 1159554; in the data active means activity change below about -80%; inconclusive means no clear call, values can overlap the other calls
GASC1 inh = KDM4C (human) demethylase inhibition | Q9H3R0 | GST-KDM4C 2-372, H3K9me3 peptide, LANCE TR-FRET | inhibition, % at 12.5 µM | 96,000 tested, 0.15% active;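 active means mean replicate inhibition above about 25%, with at least 55% of replicates also reaching it, limit read from the data, passing the limit was not always enough; inconclusive means only one of those two conditions met; inactive means neither condition met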
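material = GST-tagged GASC-1 (JMJD2C) catalytic fragment, aa 2-372 | amount = enzyme final amount 10 nM | medium = HEPES buffer, pH 7.5, plus ascorbate | also added = H3K9me3 peptide substrate, Fe(II), 2-oxoglutarate | dosing = single dose | times = 30 min demethylation and 1 h detection at room temperature | detection = LANCE TR-FRET | read-out basis = Fall in 671/618 emission ratio as inhibition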
T cruzi growth-2 = blocks T. cruzi growth in NIH3T3 host cells; shares compounds with T cruzi growth-1; T. cruzi beta-gal in NIH3T3, GalScreen luminescence, 90 h; inhibition, % at 8.35 µM; 5,600 tested, 72% active; AID 651739;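 active means mean replicate inhibition above about 95% and at least 55% of replicates individually reaching it, limit read from the data; inconclusive means only one of the two criteria is met; inactive means neither criterion is met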
T cruzi growth-3 = inhibitors of T. cruzi proliferation. inhibition, % at 2.09 µM. T. cruzi beta-gal in NIH3T3, GalScreen luminescence, 90 h. shares compounds with T cruzi growth-1. 5,600 tested, 21% active. AID 651740;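 active means mean inhibition above about 95%, with at least 55% of replicates also reaching it, limit read from the data; inconclusive means meets just one of the two conditions; inactive means meets neither condition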
3T3 cytotox = cytotoxicity in mouse NIH/3T3 fibroblasts | shares compounds with T cruzi growth-1 | NIH/3T3 viability, CellTiter-Glo ATP luminescence, 90 h | 5,600 tested, 14% active | cytotoxicity (signal decrease), % at 8.35 µM;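 active means mean signal decrease across replicates above about 35% based on untreated-well scatter, with enough replicates individually passing, limit read from the data; inconclusive means no rule stated though some were filed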
3T3 cytotox 2 = kills mouse NIH/3T3 fibroblasts; NIH/3T3 viability, CellTiter-Glo ATP luminescence, 90 h; AID 651744; inhibition, % at 24.9 µM; shares compounds with T cruzi growth-1; 5,600 tested, 56% active;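 active means mean loss of cell viability signal at or above a set limit, and enough replicates individually reaching it; inconclusive means meets only the mean limit or only the replicate share; inactive means meets neither condition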
Hits are given with their value; i = inactive; ? = inconclusive; nt = no result given. An excerpt weighted towards active compounds, which were near 5.8% of everything screened.

SMILES	IDH1 R132H inh	T cruzi growth-1	Pf Dd2 inh	GASC1 inh	T cruzi growth-2	T cruzi growth-3	3T3 cytotox	3T3 cytotox 2
O=C(O)C1CCCN1C(=O)c1cncc(Br)c1 (stereo not drawn)	i	nt	nt	nt	nt	nt	nt	nt
C[C@H](CO)N1C[C@H](C)[C@@H](CN(C)Cc2ccc3c(c2)OCO3)Oc2c(NC(=O)Nc3ccc(C(F)(F)F)cc3)cccc2C1=O	nt	104	i	i	97	105	i	97
COc1cccc(S(=O)(=O)N2CCCCN3[C@H](CO)[C@@H](c4ccc(-c5cccnc5)cc4)[C@H]3C2)c1	nt	i	i	i	nt	nt	nt	nt
CCC(=O)N1CCC2(CC1)CN(Cc1cccc(Cl)c1)[C@@H](CO)c1[nH]c3cc(OC)ccc3c12	nt	nt	i	i	nt	nt	nt	nt
COc1cccc(C#Cc2ccc3c(c2)O[C@H](CN(C)C(C)=O)[C@H](C)CN([C@H](C)CO)S3(=O)=O)c1	i	i	i	i	nt	nt	nt	nt
CCn1c(SCC(=O)Nc2cc(C)c(Cl)cc2OC)nnc1-c1cnccn1	i	nt	nt	nt	nt	nt	nt	nt
C[C@@H]1CCCCO[C@@H](CN(C)S(=O)(=O)c2ccccc2)[C@@H](C)CN([C@@H](C)CO)C(=O)c2cc(NS(=O)(=O)c3ccc(Cl)cc3)ccc2O1	nt	118	i	i	101	i	i	i
O=C(C[C@H]1CC[C@@H](NC(=O)Nc2cc(F)ccc2F)[C@H](CO)O1)Nc1ccc(-c2ccccc2)cc1	i	132	i	i	106	i	i	32
O=C(NCC[C@@H]1CC[C@@H](NC(=O)c2cnccn2)[C@H](CO)O1)Nc1ccc(F)cc1	i	i	i	i	nt	nt	nt	nt
C[C@@H]1CCCCO[C@H](CN(C)Cc2ccccc2)[C@H](C)CN([C@@H](C)CO)C(=O)c2cc(NS(=O)(=O)c3ccc(Cl)cc3)ccc2O1	i	102	i	i	i	i	i	103
CC(C)NC(=O)Nc1ccc2c(c1)CC(=O)N([C@H](C)CO)C[C@@H](C)[C@@H](CN(C)Cc1ccc(-c3ccccc3)cc1)O2	i	i	i	i	nt	nt	nt	nt
O=C(C[C@@H]1CC[C@@H]2[C@H](COC[C@@H](O)CN2Cc2ccccc2)O1)NCc1ccccc1Cl	nt	100	i	i	i	i	i	i
COc1ccc(NC(=O)CSc2nc(N)cc(=O)[nH]2)cc1	i	nt	nt	nt	nt	nt	nt	nt
COc1cccc(C(=O)Nc2ccc3c(c2)OC[C@H](C)N(CCc2ccccc2)C[C@@H](C)[C@@H](OC)CN(C)C3=O)c1	i	119	i	i	109	i	i	i
C[C@@H]1CN([C@@H](C)CO)C(=O)c2cc(NC(=O)C3CCCCC3)ccc2O[C@@H](C)CCCCO[C@H]1CN(C)Cc1ccc(Cl)c(Cl)c1	i	i	i	i	nt	nt	nt	nt
COc1cccc(C(=O)Nc2ccc3c(c2)C(=O)N(C)C[C@H](OC)[C@H](C)CN(CCc2ccccc2)[C@@H](C)CO3)c1	i	?	i	i	nt	nt	nt	nt
C[C@@H]1CN([C@H](C)CO)S(=O)(=O)c2ccc(C#Cc3cccnc3)cc2O[C@@H]1CN(C)C(=O)Nc1ccc2c(c1)OCO2	i	?	i	i	i	i	i	40
O=C(CCCCCCC(=O)Nc1ccccc1O)N/N=C/c1cn(Cc2ccccc2)c2ccccc12	i	nt	nt	nt	nt	nt	nt	nt
COc1cc(C[C@H]2COC(=O)[C@@H]2Cc2ccc(O)c(OC)c2)ccc1O	i	nt	nt	nt	nt	nt	nt	nt
Cc1ccc(-c2ccc3c(c2)O[C@H](CN(C)C(=O)C2CCCCC2)[C@H](C)CN([C@@H](C)CO)S3(=O)=O)cc1	i	118	i	i	i	i	50	106
COc1ccccc1C#Cc1ccc([C@H]2[C@@H](CO)N(C(=O)C3CC3)[C@H]2C#N)cc1	i	i	?	nt	nt	nt	nt	nt
C[C@H]1CN([C@@H](C)CO)S(=O)(=O)c2ccc(C#CC3CC3)cc2O[C@@H]1CN(C)CC1CCOCC1	i	?	i	i	103	i	i	99
CC(C)NC(=O)N1[C@H](C#N)[C@@H](c2ccc(C#CC3CCCCC3)cc2)[C@H]1CO	nt	i	i	i	nt	nt	nt	nt
C[C@H]1CN([C@@H](C)CO)S(=O)(=O)c2ccc(/C=C/c3ccccc3)cc2O[C@H]1CN(C)C(=O)Nc1ccc(F)cc1	i	i	i	i	nt	nt	nt	nt
COc1ccccc1S(=O)(=O)N(C)C[C@@H]1Oc2cc(C#CCC3CCCC3)ccc2S(=O)(=O)N([C@H](C)CO)C[C@@H]1C	i	nt	i	i	nt	nt	nt	nt
SMILES	IDH1 R132H inh	T cruzi growth-1	Pf Dd2 inh	GASC1 inh	T cruzi growth-2	T cruzi growth-3	3T3 cytotox	3T3 cytotox 2
C[C@@H]1CCCCO[C@@H](CN(C)CC2CCCCC2)[C@H](C)CN([C@@H](C)CO)C(=O)c2cc(NC(=O)NC3CCCCC3)ccc2O1	i	99	i	i	109	i	i	106
C[C@@H]1CCCCO[C@@H](CN(C)Cc2ccncc2)[C@@H](C)CN([C@@H](C)CO)C(=O)c2cc(NC(=O)NC3CCCCC3)ccc2O1	i	103.1	i	i	i	i	i	i
COc1ccc2c3c([nH]c2c1)[C@H](CO)N(C(=O)Nc1ccc(F)cc1)CC31CN(Cc2ccccc2OC)C1	nt	nt	i	nt	nt	nt	nt	nt
C[C@H](CO)N1C[C@H](C)[C@@H](CN(C)C(=O)Nc2ccc3c(c2)OCO3)Oc2cc(C#Cc3cccnc3)ccc2S1(=O)=O	nt	i	i	i	nt	nt	nt	nt
C[C@@H]1CCCCO[C@H](CN(C)S(=O)(=O)c2ccccc2)[C@H](C)CN([C@H](C)CO)C(=O)c2cc(NS(=O)(=O)c3ccc(Cl)cc3)ccc2O1	i	117	i	i	100	102	i	i
COc1ccc(S(=O)(=O)Nc2ccc3c(c2)C(=O)N([C@H](C)CO)C[C@@H](C)[C@@H](CN(C)C(=O)C2CCCCC2)OCCCC[C@@H](C)O3)cc1	nt	i	i	i	nt	nt	nt	nt
CC(C)CC#Cc1ccc2c(c1)O[C@H](CN(C)Cc1ccccn1)[C@H](C)CN([C@H](C)CO)S2(=O)=O	i	115	i	i	106	i	i	107
C[C@H](CO)N1C[C@H](C)[C@H](CN(C)S(=O)(=O)c2ccc(Cl)cc2)Oc2ccc(NC(=O)Nc3cccc4ccccc34)cc2CC1=O	nt	i	i	i	nt	nt	nt	nt
OC[C@H]1[C@H](c2ccc(-c3cccc(F)c3)cc2)[C@H]2CN(Cc3cncnc3)CCCCN21	nt	94.0	i	i	i	i	i	104.6
